Results from ChEMBL document CHEMBL4808224, “Rational Design of Original Fused-Cycle Selective Inhibitors of Tryptophan 2,3-Dioxygenase” (J Med Chem, 2021).
Blank lines part the entries; values can stand above or below the compound they belong to. The source made the active and inactive calls. No cut-off for these calls is given here.

Columns and labels:
[1] = Cytotoxicity against mouse P815B cells incubated for 2 to 4 hrs by MTS assay; assay type: cell-based, P815; details: time 2-4 hrs, read-out: LD50 (the source's name)
Summary of the method: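 1 × 10⁵ cells per well in DMEM; MTS with PMS, diluted in PBS, added to the wells; incubated 2–4 h at 37 °C; absorbance read at 490 nm.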

[2] = biological target: Indoleamine 2,3-dioxygenase 1 (Homo sapiens) (UniProt P14902); test: Inhibition of human IDO1 assessed as reduction in kynurenine production at 100 uM using tryptophan as substrate by enzymatic assay
Chain of Indoleamine 2,3-dioxygenase 1 (Homo sapiens) (P14902 whole entry, looked up): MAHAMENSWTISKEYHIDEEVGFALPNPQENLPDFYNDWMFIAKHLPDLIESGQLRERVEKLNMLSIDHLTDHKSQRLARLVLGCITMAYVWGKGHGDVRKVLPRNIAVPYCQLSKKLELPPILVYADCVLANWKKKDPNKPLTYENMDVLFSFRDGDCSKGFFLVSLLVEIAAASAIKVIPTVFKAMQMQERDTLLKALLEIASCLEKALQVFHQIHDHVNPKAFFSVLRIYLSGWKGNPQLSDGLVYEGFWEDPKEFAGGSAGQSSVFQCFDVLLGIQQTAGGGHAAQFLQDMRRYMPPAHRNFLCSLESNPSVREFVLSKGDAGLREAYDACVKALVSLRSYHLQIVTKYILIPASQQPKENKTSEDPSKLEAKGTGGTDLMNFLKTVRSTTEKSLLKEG

[3] = biological target: Indoleamine 2,3-dioxygenase 1 (Homo sapiens) (UniProt P14902); test: Inhibition of human IDO1 assessed as reduction in kynurenine production at 100 uM using tryptophan as substrate by cellular assay
[4] = Cysteamine reactivity assessed as aromatic signals at 1 mM measured after 30 mins by 1H NMR spectroscopy; assay type: physicochemical; details: 0.5 h, 1000 µM
[5] = Cysteamine reactivity assessed as aromatic signals at 1 mM measured after 30 mins by LC-MS/MS analysis; assay type: physicochemical; details: 0.5 h, 1000 µM
[6] = Toxicity in mouse P815 cells assessed as cell cycle distribution at > 100 uM measured after 6 to 12 hrs by propidium iodide DNA staining based flow cytometry; details: time 6-12 hrs
[7] = Metabolic stability in liver microsomes (unknown origin) assessed as half life at 10 uM by UPLC analysis; assay type: ADME, Microsome
[8] = biological target: Tryptophan 2,3-dioxygenase (Homo sapiens, UniProt P48775); test: Inhibition of human TDO2 expressed in HEK293E cells assessed as reduction in N-formylkynurenine formation using tryptophan as substrate measured after 24 hrs by HPLCC based UV spectrometry; assay type: cell-based, HEK2936E
Chain of Tryptophan 2,3-dioxygenase (P48775 whole entry): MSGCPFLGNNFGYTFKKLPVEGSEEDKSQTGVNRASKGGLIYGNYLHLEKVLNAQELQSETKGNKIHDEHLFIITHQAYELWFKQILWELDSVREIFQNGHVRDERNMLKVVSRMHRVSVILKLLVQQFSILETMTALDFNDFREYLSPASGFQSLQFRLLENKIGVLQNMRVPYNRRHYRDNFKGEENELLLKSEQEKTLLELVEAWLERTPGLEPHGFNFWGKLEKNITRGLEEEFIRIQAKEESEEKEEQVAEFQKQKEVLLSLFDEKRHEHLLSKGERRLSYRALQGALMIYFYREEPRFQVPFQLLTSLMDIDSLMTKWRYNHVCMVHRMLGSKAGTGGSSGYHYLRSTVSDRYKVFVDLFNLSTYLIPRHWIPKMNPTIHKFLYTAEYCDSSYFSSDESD

Structure (SMILES): Fc1ccc2c(/C=C/c3cccnc3)c[nH]c2c1
CC50 [1]: > 80 µM
inhibition [2]: inactive
inhibition [3]: inactive

Structure (SMILES): c1ccc2c(-c3ccc4cnccc4c3)c[nH]c2c1
CC50 [1]: > 30 µM

Structure (SMILES): c1ccc2c(-c3ccc4ncncc4c3)c[nH]c2c1
CC50 [1]: > 100 µM

Structure (SMILES): c1ccc2c(-c3ccc4cncnc4c3)c[nH]c2c1
CC50 [1]: > 100 µM

Structure (SMILES): O=C1NCC2C=CC(c3c[nH]c4ccccc34)=CC2N1 (stereo not given)
CC50 [1]: > 30 µM

Structure (SMILES): c1ccc2c(-c3ccc4n[nH]nc4c3)c[nH]c2c1
CC50 [1]: > 100 µM
Drug metabolism [4]: Metabolite_Notdetected
Drug metabolism [5]: Metabolite_Notdetected
Activity [6]: Non-Toxic

Structure (SMILES): Fc1ccc2c(/C=C/c3nnn[nH]3)c[nH]c2c1
CC50 [1]: > 100 µM
half-life at 10 µM [7]: > 1440 min
inhibition [2]: inactive
Drug metabolism [4]: Metabolite_Detected
Drug metabolism [5]: Metabolite_Detected
inhibition [3]: inactive

half-life at 10 µM [7]: 45 min
Structure (SMILES): FC(F)(F)Cn1nnc2ccc(-c3c[nH]c4ccccc34)cc21

IC50 [8]: 3.2 µM
Structure (SMILES): O=S(=O)(c1ccc(-c2c[nH]c3cc(F)ccc23)cn1)N1CCNCC1

Structure (SMILES): c1ccc2c(-c3ccc4ccncc4c3)c[nH]c2c1
CC50 [1]: > 20 µM
